Assay results from ChEMBL document CHEMBL1629704, “Inhibition of dengue virus by an ester prodrug of an adenosine analog” (Antimicrob Agents Chemother, 2010).

Columns and labels:
A549 [1] = test: Cytotoxicity against human A549 cells up to 12.5 uM after 48 hrs by MTT assay; type: functional, cell-based
A549 [2] = test: Cytotoxicity against human A549 cells at >= 25 uM after 48 hrs by MTT assay; type: cell-based; settings: a549, 48 h
dengue virus type 2 [3] = test: Antiviral activity against Dengue virus 2 NGC infected in human A549 cells by CFI assay; type: functional, organism-based
How it was run: (§1)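 CFI assay: A549 cells seeded 2 × 10^4/well, infected next day (MOI 0.3 for DENV-2) with compound-virus mixture for 1 h, then refed with compound-containing medium. On day 2 cells were methanol-fixed at 4°C and intracellular E protein detected by ELISA (4G2 primary, HRP anti-mouse secondary). EC50 is the average of two independent experiments.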

dengue virus type 1 = test: Antiviral activity against Dengue virus 1 MY10245 infected in human A549 cells by CFI assay; type: functional, organism-based; how it was run: as §1
dengue virus type 2 [4] = test: Antiviral activity against Dengue virus 2 MY10340 infected in human A549 cells by CFI assay; type: functional, organism-based; how it was run: as §1
dengue virus type 3 = test: Antiviral activity against Dengue virus 3 MY22366 infected in human A549 cells by CFI assay; type: functional, organism-based; how it was run: as §1
dengue virus type 4 = test: Antiviral activity against Dengue virus 4 MY22713 infected in human A549 cells by CFI assay; type: functional, organism-based; how it was run: as §1
dengue virus type 2 [5] = test: Antiviral activity against Dengue virus 2 NGC infected in human PBMC cells by plaque assay; type: functional, organism-based
[6] = Cmax in CD-1 mouse at 25 mg/kg, po by LC-MS-MS analysis; type: ADME, organism-based; parameters: dose 25 mg/kg, route oral; settings: in vivo
How it was run: (§2)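 Female CD-1 mice dosed orally at 25 mg/kg, formulated at 2.5 mg/ml in 0.1 N HCl (1.5 equimolar), pH 3.5 with NaOH, topped off with 100 mM citrate pH 3.5. Blood taken from three animals per time point, 0.08–24 h. Plasma acetonitrile-methanol-acetic acid extract analysed by LC-MS-MS (LLOQ 9.2 ng/ml). Mean profile fitted noncompartmentally; F from dose-corrected p.o./i.v. AUC.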

[7] = Tmax in CD-1 mouse at 25 mg/kg, po by LC-MS-MS analysis; type: ADME, organism-based; parameters: dose 25 mg/kg, route oral; settings: in vivo; how it was run: as §2
Mus musculus = test: AUC (0 to infinity) in CD-1 mouse at 25 mg/kg, po by LC-MS-MS analysis; type: ADME, organism-based, Plasma; parameters: time infinity, dose 25 mg/kg, route oral; settings: in vivo; how it was run: as §2
[8] = Oral bioavailability in CD-1 mouse at 25 mg/kg by LC-MS-MS analysis; type: ADME, organism-based; settings: in vivo; how it was run: as §2
[9] = Volume of distribution in CD-1 mouse at 5 mg/kg, iv by LC-MS-MS analysis; type: ADME, organism-based; parameters: dose 5 mg/kg, route intravenous; settings: in vivo
How it was run: (§3)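 Female CD-1 mice, single i.v. injection of 5 mg/kg (1 mg/ml) in pH 3.5 HCl/citrate formulation. Blood from three animals at 0.02–24 h; heparinized plasma extracted and quantified by LC-MS-MS (LLOQ 9.2 ng/ml). Noncompartmental analysis of the mean concentration-time profile.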

[10] = Clearance in CD-1 mouse at 5 mg/kg, iv by LC-MS-MS analysis; type: ADME, organism-based; parameters: dose 5 mg/kg, route intravenous; settings: in vivo; how it was run: as §3
[11] = Half life in CD-1 mouse at 5 mg/kg, iv by LC-MS-MS analysis; type: ADME, organism-based; parameters: dose 5 mg/kg, route intravenous; settings: in vivo; how it was run: as §3
[12] = Cmax in Wistar rat at 24.8 mg/kg, po by LC-MS-MS analysis; type: ADME, organism-based; parameters: dose 24.8 mg/kg, route oral; settings: in vivo
How it was run: (§4)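 Female Wistar rats, fasted overnight until 4 h post-dose, given 24.8 mg/kg orally in pH 3.5 HCl/citrate solution. Serial blood sampling from groups of three, 0.17–48 h. Plasma quantified by LC-MS-MS (LLOQ 9.2 ng/ml). Noncompartmental fit of mean profile; bioavailability from dose-corrected AUC ratio versus i.v.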

[13] = Tmax in Wistar rat at 24.8 mg/kg, po by LC-MS-MS analysis; type: ADME, organism-based; parameters: dose 24.8 mg/kg, route oral; settings: in vivo; how it was run: as §4
Rattus norvegicus = test: AUC (0 to infinity) in Wistar rat at 24.8 mg/kg, po by LC-MS-MS analysis; type: ADME, organism-based, Plasma; parameters: time infinity, dose 24.8 mg/kg, route oral; settings: in vivo; how it was run: as §4
[14] = Oral bioavailability in Wistar rat at 24.8 mg/kg by LC-MS-MS analysis; type: ADME, organism-based; settings: in vivo; how it was run: as §4
[15] = Volume of distribution at steady state Wistar rat at 5.9 mg/kg, iv by LC-MS-MS analysis; type: ADME, organism-based; parameters: dose 5.9 mg/kg, route intravenous; settings: in vivo, read-out: Vdss
How it was run: (§5)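 Female Wistar rats given 5.9 mg/kg i.v. in pH 3.5 HCl/citrate formulation. Serial blood from groups of three rats, 0.17–48 h. Heparinized plasma extracted with acetonitrile-methanol-acetic acid, LC-MS-MS quantification (LLOQ 9.2 ng/ml); noncompartmental analysis of mean profile.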

[16] = Clearance in Wistar rat at 5.9 mg/kg, iv by LC-MS-MS analysis; type: ADME, organism-based; parameters: dose 5.9 mg/kg, route intravenous; settings: in vivo; how it was run: as §5
[17] = Half life in Wistar rat at 5.9 mg/kg, iv by LC-MS-MS analysis; type: ADME, organism-based; parameters: dose 5.9 mg/kg, route intravenous; settings: in vivo; how it was run: as §5
dengue virus type 2 [18] = test: Antiviral activity against Dengue virus 2 NGC infected in human A549 cells after 2 days by CFI assay in presence of 40 mg/ml human serum albumin; type: functional, organism-based; settings: A549, 48 h
How it was run: (§6)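 Modified CFI: A549 cells infected with DENV-2 New Guinea C (MOI 0.3) for 1 h without compound. Inoculum then replaced with medium containing compound dilutions plus the stated HSA and/or AGP. On day 2, cells methanol-fixed and intracellular E protein detected by ELISA (4G2 primary, HRP anti-mouse secondary); EC50 derived.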

dengue virus type 2 [19] = test: Antiviral activity against Dengue virus 2 NGC infected in human A549 cells after 2 days by CFI assay in presence of 2 mg/ml alpha-1-acid glycoprotein; type: functional, organism-based; settings: A549, 48 h; how it was run: as §6
dengue virus type 2 [20] = test: Antiviral activity against Dengue virus 2 NGC infected in human A549 cells after 2 days by CFI assay in presence of 40 mg/ml human serum albumin and 2 mg/ml alpha-1-acid glycoprotein; type: functional, organism-based; settings: A549, 48 h; how it was run: as §6
A549 [21] = test: Cytotoxicity against human A549 cells up to 25 uM after 48 hrs by MTT assay; type: functional, cell-based

C#C[C@@]1(O)[C@H](O)[C@@H](CO)O[C@H]1n1cc(C(N)=O)c2c(N)ncnc21
Activity (A549 [1]): Not toxic
Activity (A549 [2]): Non-toxic
EC50 (dengue virus type 2 [3]): 2.61 µM
EC50 (dengue virus type 1): 2.27 µM
EC50 (dengue virus type 2 [4]): 1.62 µM
EC50 (dengue virus type 3): 1.94 µM
EC50 (dengue virus type 4): 6.99 µM
EC50 (dengue virus type 2 [5]): 5 µM
Cmax [6]: 270 nM
Tmax [7]: 1 h
AUC (Mus musculus): 0.42 µM·h
bioavailability [8]: 1%
Vd [9]: 0.26 L/kg
clearance [10]: 21.9 mL/min/kg
half-life [11]: 1.31 h
Cmax [12]: 270 nM
Tmax [13]: 0.17 h
AUC (Rattus norvegicus): 3.15 µM·h
bioavailability [14]: 2%
Vd [15]: 2.71 L/kg
clearance [16]: 8.98 mL/min/kg
half-life [17]: 8.33 h
EC50 (dengue virus type 2 [18]): 4.76 µM
EC50 (dengue virus type 2 [19]): 2.52 µM
EC50 (dengue virus type 2 [20]): 4.64 µM
Activity (A549 [21]): Not toxic
